{"data": "Measured values gathered from unrelated publications"}
{"SMILES": "CC1(F)CN(C(=O)Cn2c(=O)c(C(=O)NCc3ccc(Cl)cc3)cc3nc(N4CCNC4=O)cnc32)C1", "tested on": "B-95-8", "test": "cell growth or viability, ATP luminescence", "setting": "5 days", "endpoint": "CC50", "value": "3.59 µM"}
{"SMILES": "Cc1ccc(Cn2cc(C(=O)NN)c(=O)c3cc(Oc4ccccc4)ccc32)cc1", "test": "metabolic stability", "test system": "male rat, liver microsomes", "setting": "1 µM", "endpoint": "microsomal CLint", "value": "< 11.6 µL/min/mg"}
{"SMILES": "CN1CCN(c2cnc3c(cc(C(=O)NCc4ccc(Cl)cc4)c(=O)n3CC(=O)N3CC(C)(F)C3)n2)C1=O", "tested on": "B-95-8", "test": "cell growth or viability, ATP luminescence", "setting": "5 days", "endpoint": "CC50", "value": "4.61 µM"}
{"SMILES": "COC(=O)COc1c(Cc2cc(C(C)(C)CC(C)(C)C)cc(-n3nc4ccccc4n3)c2OCC(=O)OC)cc(C(C)(C)CC(C)(C)C)cc1-n1nc2ccccc2n1", "tested on": "MCF7", "test": "cell growth or viability, MTT", "setting": "10 µM, 48 h", "endpoint": "viability", "value": "4.9%"}
{"SMILES": "COc1ccc2c(C[Se][C@@H]3O[C@H](CO)[C@H](O)[C@H](O)[C@H]3O)cc(=O)oc2c1", "tested on": "THP-1", "test": "cell growth or viability, WST-1", "setting": "24 h", "endpoint": "CC50", "value": "> 100 µM"}
{"SMILES": "Cn1nc2c(=O)n(C3CC3)ncc2c1[C@](O)(c1cnc(C(F)(F)F)c(Cl)c1)C(F)(F)F", "test": "metabolic stability", "test system": "male Sprague-Dawley rat, hepatocytes", "setting": "0.5 µM, pH 7.4", "endpoint": "hepatocyte CLint", "value": "0.9 µL/min/10⁶ cells"}
{"SMILES": "CC(=O)OC[C@H]1O[C@@H]([Se]Cc2ccc3ccccc3n2)[C@H](OC(C)=O)[C@@H](OC(C)=O)[C@@H]1OC(C)=O", "tested on": "THP-1", "test": "cell growth or viability, WST-1", "setting": "24 h", "endpoint": "CC50", "value": "~50 µM"}
{"SMILES": "CN/C(=N/CCSCc1nc[nH]c1C)NC#N", "test": "metabolic stability", "test system": "human, hepatocytes", "setting": "0.5 µM, pH 7.4", "endpoint": "hepatocyte CLint", "value": "2.15 µL/min/10⁶ cells"}
